T cruzi growth-1: inhibitors of T. cruzi proliferation; T. cruzi beta-gal in NIH3T3, GalScreen luminescence, 90 h; inhibition, % at 8.34 µM; 5.9% of 77,000 active; AID 624255;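 active = mean inhibition above about 93%, with at least 55% of replicates each passing it, limit read from the data, passing the limit was not always enough; inconclusive = only one of those two conditions holds; inactive = neither condition holds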
Pf Dd2 growth: P. falciparum Dd2 growth inhibition; AID 1159554; 2.3% of 94,000 active; SYBR Green, 72 h; active compounds read low; activity change, % at 10 µM; in the data active = activity change below about -80%; inconclusive = no clear call, values can overlap the other calls
IDH1 R132H inh: blocks human IDH1 R132H reductase activity; AID 624101; 0.18% of 70,000 active; diaphorase/resazurin fluorescence, 60 min; O75874; inhibition, % at 10 µM; in the data active = inhibition above about 34%; inconclusive = no clear call, values can overlap the other calls; inactive = below about 11%;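 also: 0% = DMSO and 100% = no enzyme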
Target sequence (O75874 whole entry R132H): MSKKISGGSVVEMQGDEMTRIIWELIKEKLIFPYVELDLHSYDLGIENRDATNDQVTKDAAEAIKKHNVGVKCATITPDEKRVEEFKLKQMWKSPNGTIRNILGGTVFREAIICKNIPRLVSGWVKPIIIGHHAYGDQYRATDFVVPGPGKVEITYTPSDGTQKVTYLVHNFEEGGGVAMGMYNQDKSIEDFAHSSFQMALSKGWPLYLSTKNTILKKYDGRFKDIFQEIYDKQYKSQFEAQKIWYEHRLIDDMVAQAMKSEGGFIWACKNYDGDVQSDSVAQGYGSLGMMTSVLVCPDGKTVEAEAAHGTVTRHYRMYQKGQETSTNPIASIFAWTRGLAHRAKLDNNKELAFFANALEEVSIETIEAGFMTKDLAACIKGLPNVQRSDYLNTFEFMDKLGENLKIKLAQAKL
GASC1 inh: inhibitors of human demethylase GASC-1 KDM4C | inhibition, % at 12.5 µM | AID 720574 | GST-KDM4C 2-372, H3K9me3 peptide, LANCE TR-FRET | 0.15% of 96,000 active;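 active = mean replicate inhibition above about 25%, with at least 55% of replicates also reaching it, limit read from the data, passing the limit was not always enough; inconclusive = only one of those two conditions met; inactive = neither condition met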
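material = GST-tagged GASC-1 (JMJD2C) catalytic fragment, aa 2-372 | amount = enzyme final amount 10 nM | medium = HEPES buffer, pH 7.5, plus ascorbate | also added = H3K9me3 peptide substrate, Fe(II), 2-oxoglutarate | dosing = single dose | times = 30 min demethylation and 1 h detection at room temperature | detection = LANCE TR-FRET | read-out basis = Fall in 671/618 emission ratio as inhibition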
T cruzi growth-2: inhibitors of T. cruzi proliferation; 72% of 5,600 active; T. cruzi beta-gal in NIH3T3, GalScreen luminescence, 90 h; inhibition, % at 8.35 µM; shares compounds with T cruzi growth-1;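 active = mean replicate inhibition above about 95% and at least 55% of replicates individually reaching it, limit read from the data; inconclusive = only one of the two criteria is met; inactive = neither criterion is met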
T cruzi growth-3: blocks T. cruzi growth in NIH3T3 host cells; 21% of 5,600 active; shares compounds with T cruzi growth-1; T. cruzi beta-gal in NIH3T3, GalScreen luminescence, 90 h; inhibition, % at 2.09 µM;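 active = mean inhibition above about 95%, with at least 55% of replicates also reaching it, limit read from the data; inconclusive = meets just one of the two conditions; inactive = meets neither condition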;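 also: plate controls were neutral control median for no effect and positive control median for full effect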
3T3 cytotox: kills mouse NIH/3T3 fibroblasts; shares compounds with T cruzi growth-1; 14% of 5,600 active; AID 651742; cytotoxicity (signal decrease), % at 8.35 µM; NIH/3T3 viability, CellTiter-Glo ATP luminescence, 90 h;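 active = mean signal decrease across replicates above about 35% based on untreated-well scatter, with enough replicates individually passing, limit read from the data; inconclusive = no rule stated though some were filed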;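 also: 0% = median of neutral control wells and 100% = median of positive control wells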
3T3 cytotox 2: kills mouse NIH/3T3 fibroblasts | inhibition, % at 24.9 µM | AID 651744 | shares compounds with T cruzi growth-1 | NIH/3T3 viability, CellTiter-Glo ATP luminescence, 90 h | 56% of 5,600 active;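 active = mean loss of cell viability signal at or above a set limit, and enough replicates individually reaching it; inconclusive = meets only the mean limit or only the replicate share; inactive = meets neither condition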;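 also: 0% = median of neutral control wells and 100% = median of positive control wells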
* = called active by the depositor. An excerpt weighted towards active compounds, which were near 5.8% of everything screened.

C[C@@H]1CN([C@H](C)CO)S(=O)(=O)c2ccc(C#Cc3ccc(F)cc3)cc2O[C@H]1CN(C)C(=O)NC1CCCC1 was read as T cruzi growth-1 86.1, Pf Dd2 growth 4.0, IDH1 R132H inh 8.1 and GASC1 inh -5.2.
`CCc1csc(N2[C@H](C#N)[C@H](c3ccc(-c4ccc(F)cc4)cc3)[C@@H]2CO)n1` gave T cruzi growth-1 102.0*, Pf Dd2 growth -22.2, GASC1 inh -3.9, T cruzi growth-2 100.6*, T cruzi growth-3 109.9*, 3T3 cytotox 13.4 and 3T3 cytotox 2 36.9*.
For COc1ccc(S(=O)(=O)N2C[C@@H](O)COC[C@@H]3O[C@H](CC(=O)NCc4ccc(Cl)c(Cl)c4)CC[C@H]32)cc1 the results were T cruzi growth-1 143.0*, Pf Dd2 growth -30.8, GASC1 inh 0.2, T cruzi growth-2 109.6*, T cruzi growth-3 36.4, 3T3 cytotox inconclusive and 3T3 cytotox 2 33.4*.
For C[C@@H]1CCCCO[C@H](CN(C)Cc2ccc(Cl)c(Cl)c2)[C@@H](C)CN([C@H](C)CO)C(=O)c2cc(NC(=O)C3CCCCC3)ccc2O1 the results were T cruzi growth-1 91.5, Pf Dd2 growth -21.8 and GASC1 inh -0.3.
C=CCN(C(=O)c1cc2cc3cc(OC)ccc3nc2s1)c1ccccc1 was read as IDH1 R132H inh -0.3.
Screening C[C@@H]1CCCCO[C@@H](CN(C)S(=O)(=O)c2ccccc2)[C@@H](C)CN([C@H](C)CO)C(=O)c2cc(NS(=O)(=O)c3ccc(Cl)cc3)ccc2O1 returned T cruzi growth-1 62.8, Pf Dd2 growth -33.5 and GASC1 inh -0.1.
CCC(=O)N1CCC2(CC1)CN(S(C)(=O)=O)[C@H](CO)c1c2c2ccc(OC)cc2n1C was read as Pf Dd2 growth 25.7 and GASC1 inh 1.0.
For O=C(Nc1ccccc1)N1CCCCN2[C@H](C1)[C@H](c1ccc(-c3ccccc3F)cc1)[C@@H]2CO the results were T cruzi growth-1 112.8*, Pf Dd2 growth 16.9, GASC1 inh -0.9, T cruzi growth-2 108.1*, T cruzi growth-3 60.1, 3T3 cytotox 13.9 and 3T3 cytotox 2 inconclusive.
Cc1ccc(-c2nc3ncccc3o2)cc1NC(=O)COc1cc(Cl)c(Cl)cc1Cl was read as IDH1 R132H inh 0.6.
Screening C[C@H](CO)N1C[C@H](C)[C@@H](CN(C)C(=O)Nc2ccccc2)Oc2cc(C#Cc3ccccc3)ccc2S1(=O)=O returned T cruzi growth-1 118.3*, Pf Dd2 growth -39.9, IDH1 R132H inh -0.1, GASC1 inh -2.2, T cruzi growth-2 105.3*, T cruzi growth-3 67.7, 3T3 cytotox -9.5 and 3T3 cytotox 2 -8.6.
COc1ccc(NC(=O)N(C)C[C@H]2Oc3cc(C#CCC(C)C)ccc3S(=O)(=O)N([C@@H](C)CO)C[C@@H]2C)cc1 was read as T cruzi growth-1 95.2*, Pf Dd2 growth -38.0, IDH1 R132H inh -0.3, GASC1 inh 1.0, T cruzi growth-2 105.9*, T cruzi growth-3 61.0, 3T3 cytotox 13.1 and 3T3 cytotox 2 89.1*.
For COc1ccc(C#Cc2ccc3c(c2)[C@H]2[C@H](CCN2C(=O)CN2CCOCC2)[C@H](CO)N3C)cc1 the results were T cruzi growth-1 98.6*, Pf Dd2 growth -55.6, GASC1 inh 2.4, T cruzi growth-2 110.6*, T cruzi growth-3 58.8, 3T3 cytotox 8.1 and 3T3 cytotox 2 26.8*.
For COc1ccc(-c2ccc3n(c2=O)C[C@H]2[C@H](CO)[C@@H](C(=O)N(C)C)N(CC4CC4)[C@@H]32)cc1 the results were T cruzi growth-1 102.9*, Pf Dd2 growth -1.7, GASC1 inh 16.6, T cruzi growth-2 -32.5, T cruzi growth-3 13.3, 3T3 cytotox 0.9 and 3T3 cytotox 2 6.7.
`C[C@@H]1CN([C@H](C)CO)C(=O)c2cc(NC(=O)Nc3ccc4c(c3)OCO4)ccc2O[C@@H](C)CCCCO[C@H]1CN(C)S(=O)(=O)c1ccc(F)cc1` gave T cruzi growth-1 73.6, Pf Dd2 growth -71.1 and GASC1 inh 1.2.
`COc1ccc(S(=O)(=O)Nc2ccc(Br)c3cccnc23)c([N+](=O)[O-])c1` gave IDH1 R132H inh -0.3.
C[C@H]1CN([C@@H](C)CO)C(=O)c2cc(C3=CCCCC3)cnc2O[C@@H]1CN(C)C(=O)c1cccc(F)c1 was read as T cruzi growth-1 105.4*, Pf Dd2 growth -45.5, IDH1 R132H inh -3.4, GASC1 inh 0.4, T cruzi growth-2 107.7*, T cruzi growth-3 21.9, 3T3 cytotox -7.2 and 3T3 cytotox 2 52.5*.
For C[C@H]1CCCCO[C@@H](CN(C)Cc2ccc3c(c2)OCO3)[C@@H](C)CN([C@@H](C)CO)C(=O)c2cc(NC(=O)Nc3cccc4ccccc34)ccc2O1 the results were T cruzi growth-1 91.8, Pf Dd2 growth inconclusive, IDH1 R132H inh -5.3 and GASC1 inh -2.5.
COc1cc2c(cc1O)CCC1C2CCC2(C)C(O)CCC12 (stereo unspecified) was read as IDH1 R132H inh -0.4.
Screening COc1ccc(NC(=O)Cc2nc(-c3ccc(OC)cc3)cs2)cc1 returned IDH1 R132H inh -0.2.
Cc1ccc(C2=CC(c3ccccc3)SC(N)=N2)cc1 (stereo unspecified) was read as IDH1 R132H inh 0.5.
`CC(C)CC#Cc1cnc2c(c1)C(=O)N([C@H](C)CO)C[C@H](C)[C@H](CN(C)Cc1cccc(F)c1)O2` gave T cruzi growth-1 inconclusive, Pf Dd2 growth -53.8, IDH1 R132H inh -0.8, GASC1 inh -0.6, T cruzi growth-2 107.2*, T cruzi growth-3 34.3, 3T3 cytotox -5.6 and 3T3 cytotox 2 14.0.
`C[C@H]1CN([C@@H](C)CO)C(=O)c2cccc(NC(=O)Nc3cccc4ccccc34)c2O[C@H]1CN(C)C(=O)Nc1ccc(F)cc1` gave T cruzi growth-1 115.6*, Pf Dd2 growth -28.1, IDH1 R132H inh -0.6, GASC1 inh -0.3, T cruzi growth-2 108.9*, T cruzi growth-3 92.6, 3T3 cytotox -0.3 and 3T3 cytotox 2 inconclusive.
Screening COc1ccc(NC(=O)Nc2ccc3c(c2)C(=O)N([C@H](C)CO)C[C@@H](C)[C@H](CN(C)S(=O)(=O)c2ccc(OC)cc2)OCCCC[C@@H](C)O3)cc1 returned T cruzi growth-1 105.0*, Pf Dd2 growth -73.1, IDH1 R132H inh 1.3, GASC1 inh 0.8, T cruzi growth-2 108.8*, T cruzi growth-3 49.0, 3T3 cytotox -27.0 and 3T3 cytotox 2 -16.9.
For O=C(C1CC1)N1CCCCN2[C@H](CO)[C@@H](c3ccc(C#CC4CC4)cc3)[C@@H]2C1 the results were T cruzi growth-1 105.0*, Pf Dd2 growth 23.1, T cruzi growth-2 97.7*, T cruzi growth-3 70.2, 3T3 cytotox 19.8 and 3T3 cytotox 2 37.0*.
`O=C(CSc1nc(-c2ccccc2)cc(C(F)(F)F)n1)c1ccc(Br)cc1` gave IDH1 R132H inh -0.2.

Bioassay records: PubChem, Broad Institute
